MrgX1 allo act = positive allosteric modulators of MrgX1, primary screen, HEK293 cells, Fluo-4 calcium flux; FDSS; stronger effect = higher value; B-score at 10 µM; 310,000 tested, 0.63% active; AID 588675, 2011;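 active = plate-corrected calcium response at least 3 library SD above typical, normal starting fluorescence, not activating the receptor alone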;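 note: compound read alongside a low EC10 to EC30 dose of BAM8-22 agonist; peak minus trough fluorescence over baseline measured at the second addition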
Target sequence (Q96LB2 whole entry, looked up): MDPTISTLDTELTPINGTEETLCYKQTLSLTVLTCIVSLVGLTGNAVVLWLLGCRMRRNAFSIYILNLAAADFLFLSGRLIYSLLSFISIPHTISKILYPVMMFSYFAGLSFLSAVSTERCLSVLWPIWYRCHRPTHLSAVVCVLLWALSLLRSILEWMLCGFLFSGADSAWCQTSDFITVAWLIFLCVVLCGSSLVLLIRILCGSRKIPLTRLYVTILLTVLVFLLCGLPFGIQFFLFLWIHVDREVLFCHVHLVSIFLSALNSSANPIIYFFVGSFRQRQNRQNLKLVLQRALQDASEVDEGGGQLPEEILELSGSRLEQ
RGS4 act = RGS4 potentiators or activators, primary screen, cell-based, HEK293 M3R inducible RGS4, calcium flux | AID 463111, 2010 | carbachol calcium flux Fluo4; stronger effect = lower value | 310,000 tested, 0.92% active | B-score at 10 µM;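 active = B-score of the integrated calcium signal more than 4 SD below the library mean, with starting fluorescence not abnormally high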;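 note: negative B-score means reduced calcium response which marks RGS4 activation or potentiation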
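test system = M3R-expressing HEK293 line, RGS4 induced by doxycycline | probe or stimulus = carbachol at ECmax as muscarinic agonist stimulus | timing = dye loading 30 min 37 °C, buffer rest 30 min RT | signal = calcium dye Fluo4 fluorescence | evaluation = B score from integrated fluorescence ratio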
RGS4 inh = RGS4 inhibitors, primary screen, cell-based, HEK293 M3R inducible RGS4, calcium flux | B-score at 10 µM | AID 463165, 2010 | Fluo-4 calcium flux; stronger effect = higher value; triggered by carbachol at its EC20 | 310,000 tested, 0.45% active;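 active = B-score, a plate-corrected calcium signal, over three deviations above library mean, with baseline fluorescence within five deviations of library mean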;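 note: RGS4 expression induced by doxycycline in cells with stable M3 receptor; B-score is computed from the integrated fluorescence ratio over baseline after carbachol; higher B-score means a larger calcium signal and so more RGS4 inhibition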
Target sequence (P49798 whole entry, looked up): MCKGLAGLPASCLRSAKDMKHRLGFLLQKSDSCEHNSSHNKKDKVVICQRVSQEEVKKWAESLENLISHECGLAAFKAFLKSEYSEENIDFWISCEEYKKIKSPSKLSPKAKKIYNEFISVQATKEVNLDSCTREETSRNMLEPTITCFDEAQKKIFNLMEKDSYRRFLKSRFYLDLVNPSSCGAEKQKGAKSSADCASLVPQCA
MrgX1 antagonist = antagonists of human MrgX1 receptor, primary screen, HEK293 cells, Fluo-4 calcium flux | Mas-related G-protein coupled receptor member X1 (Homo sapiens), Q96LB2 | BAM8-22 antagonism; stronger effect = lower value | B-score at 10 µM | 310,000 tested, 1.3% active | AID 588676, 2011;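 active = calcium-response B-score plate-corrected more than 3 library SD below zero, starting fluorescence within 5 deviations, no agonist response on first addition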;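 note: peak minus trough fluorescence over baseline after final BAM8-22 challenge near maximal dose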
MrgX1 agonist = agonists of human MrgX1 receptor, primary screen, HEK293 cells, Fluo-4 calcium flux | AID 588627, 2011 | 310,000 tested, 0.44% active | Mas-related G-protein coupled receptor member X1 (Homo sapiens), Q96LB2 | B-score at 10 µM | Fluo-4 calcium fluorescence, agonist mode; stronger effect = higher value;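 active = calcium response B-score plate-corrected fluorescence ratio at least 3 library SD, with starting fluorescence B-score inside 5 SD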
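Test system: HEK293 cells stably expressing human MrgX1 receptor; Input: fifteen thousand cells per well; Dosing: compound delivered in addition one of three; Schedule: overnight seeding, then 1 h dark dye loading; Technique: Fluo-4 NW calcium fluorescence; Measure: B-scored fluorescence response ratio; Controls: positive and negative controls per plate.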
MrgX1 PAM conf = MrgX1 positive allosteric modulators, duplicate retest, confirmation, HEK293 cells, Fluo-4 calcium flux. shares compounds with MrgX1 allo act. Fluo-4 calcium fluorescence, FDSS. activation (ratio percentage), % at 10 µM. 1,200 tested, 13% active. AID 602413, 2012;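 active = ratio at least 3 SD above the weak peptide control, stable starting fluorescence, no direct agonism earlier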;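 note: compound followed by low BAM8-22 agonist challenge near EC20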
HEK293 Ca flux = nonspecific calcium signal in parental HEK293, confirmation, counter-screen for MrgX1 antagonist project, parental HEK293 cells, Fluo-4 calcium flux; 4,000 tested, 2% active; Fluo-4 calcium fluorescence, FDSS; fluorescence ratio F(max-min)/F0 at 10 µM; AID 624111, 2012; shares compounds with MrgX1 antagonist;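 active = duplicate-averaged calcium fluorescence ratio at least three times the standard deviation of buffer wells, a nonspecific response in parental cells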
HEK293 Ca counter = calcium response in parental HEK293 cells, primary screen, counter-screen for MrgX1 allosteric activator project, cell-based, Fluo-4 calcium flux, duplicate | shares compounds with MrgX1 antagonist | Fluo-4 fluorescence ratio; stronger effect = higher value | fluorescence ratio F(max-min)/F0 at 10 µM | 4,000 tested, 0.4% active;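 active = calcium fluorescence ratio, averaged over duplicates, at least 3 SD of the buffer-well ratio, meaning a nonspecific response in receptor-free cells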;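 note: untransfected parental HEK293 lacking MrgX1 used as counterscreen for MrgX1 allosteric activators; fluorescence change taken during the second addition on a kinetic imager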
HEK293 Ca cntr2 = calcium response in parental HEK293 cells, primary screen, counter-screen for MrgX1 agonist project, cell-based, Fluo-4 calcium flux, duplicate, agonist mode; shares compounds with MrgX1 antagonist; 4,000 tested, 8.7% active; fluorescence ratio F(max-min)/F0 at 10 µM; AID 624115, 2012; Fluo-4 calcium fluorescence (FDSS); stronger effect = higher value;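 active = calcium fluorescence ratio at least three times the spread of buffer wells, meaning a non-specific response in parental cells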
Numbers without * were called inactive. Most compounds without a hit are left out; they make up all but 3.5% or so of the library.

COc1ccc(-c2[nH]ncc2-c2ccc3c(c2)OCCO3)c(O)c1 was read as MrgX1 allo act 8*, MrgX1 antagonist inactive, MrgX1 agonist inactive, MrgX1 PAM conf inactive, HEK293 Ca flux inactive, HEK293 Ca counter inactive and HEK293 Ca cntr2 inactive.
Screening OC(CN1CCCCC1)Cn1c2ccc(Cl)cc2c2cc(Cl)ccc21 (stereo not given) returned MrgX1 allo act 6.7*, RGS4 act inactive, RGS4 inh inactive, MrgX1 antagonist inactive, MrgX1 agonist inactive, MrgX1 PAM conf inactive, HEK293 Ca flux inactive, HEK293 Ca counter inactive and HEK293 Ca cntr2 inactive.
`O=C(NCC1CCCO1)c1cccc(S(=O)(=O)N(Cc2ccccc2)c2ccccc2)c1` (stereo not given) gave MrgX1 allo act inactive, RGS4 act inactive, RGS4 inh inactive, MrgX1 antagonist inactive and MrgX1 agonist inactive.
Screening Cc1ccc(C(=O)Nc2ccc3c(c2)nc(CCNC(=O)c2ccco2)n3C)cc1 returned MrgX1 allo act inactive, RGS4 act inactive, RGS4 inh inactive, MrgX1 antagonist inactive and MrgX1 agonist inactive.
For CC(C)[C@@H](COc1ccccc1)N1CCN(Cc2ccccc2)CCC1=O the results were MrgX1 allo act 14*, RGS4 act inactive, RGS4 inh inactive, MrgX1 antagonist inactive, MrgX1 agonist inactive, MrgX1 PAM conf inactive, HEK293 Ca flux inactive, HEK293 Ca counter inactive and HEK293 Ca cntr2 inactive.
CCOc1ccc(-c2[nH]ncc2Oc2ccccc2OCC)c(O)c1 was read as MrgX1 allo act 6.7*, RGS4 act inactive, RGS4 inh inactive, MrgX1 antagonist inactive, MrgX1 agonist inactive, MrgX1 PAM conf inactive, HEK293 Ca flux inactive, HEK293 Ca counter inactive and HEK293 Ca cntr2 inactive.
Screening CCCC(NC(=O)Cc1c(C)c2c(cc(C)c3c(C)coc32)oc1=O)C(=O)O (stereo not given) returned MrgX1 allo act inactive, RGS4 act inactive, RGS4 inh inactive, MrgX1 antagonist inactive and MrgX1 agonist inactive.
Screening Cc1ccc(Nc2nc3ccccc3s2)c(C)c1 returned MrgX1 allo act 7*, RGS4 act inactive, RGS4 inh inactive, MrgX1 antagonist inactive, MrgX1 agonist inactive, MrgX1 PAM conf inactive, HEK293 Ca flux inactive, HEK293 Ca counter inactive and HEK293 Ca cntr2 inactive.
`CCOc1ccccc1NC(=O)CCS(=O)(=O)c1cccc2nonc12` gave MrgX1 allo act 7.5*, MrgX1 antagonist inactive, MrgX1 agonist inactive, MrgX1 PAM conf inactive, HEK293 Ca flux inactive, HEK293 Ca counter inactive and HEK293 Ca cntr2 inactive.
For CCCCCCn1c(N2CCCC2)nc2c1c(=O)[nH]c(=O)n2C the results were MrgX1 allo act 12*, RGS4 act inactive, RGS4 inh inactive, MrgX1 antagonist inactive, MrgX1 agonist inactive, MrgX1 PAM conf 9.9%*, HEK293 Ca flux inactive, HEK293 Ca counter inactive and HEK293 Ca cntr2 inactive.
Screening COc1nc(NC(=O)c2ccc(F)cc2)nc(OC)c1-c1ccccc1 returned MrgX1 allo act 8.2*, RGS4 act inactive, RGS4 inh inactive, MrgX1 antagonist inactive, MrgX1 agonist inactive, MrgX1 PAM conf inactive, HEK293 Ca flux inactive, HEK293 Ca counter inactive and HEK293 Ca cntr2 inactive.
`COCc1ccc(CN2CCC(N3CCC(C(=O)N4CCCC4)CC3)CC2)o1` gave MrgX1 allo act 8.9*, RGS4 act inactive, RGS4 inh inactive, MrgX1 antagonist inactive, MrgX1 agonist inactive, MrgX1 PAM conf inactive, HEK293 Ca flux inactive, HEK293 Ca counter inactive and HEK293 Ca cntr2 inactive.
For COc1ccccc1NC(=O)CCS(=O)(=O)c1cc2c(cc1Cl)NC(=O)CO2 the results were MrgX1 allo act inactive, RGS4 act inactive, RGS4 inh inactive, MrgX1 antagonist inactive and MrgX1 agonist inactive.
For CCC1=NN2C(=N)/C(=C\c3ccc(SCc4ccco4)o3)C(=O)N=C2S1 the results were MrgX1 allo act 22*, RGS4 act inactive, RGS4 inh inactive, MrgX1 antagonist inactive, MrgX1 agonist inactive, MrgX1 PAM conf inactive, HEK293 Ca flux inactive, HEK293 Ca counter inactive and HEK293 Ca cntr2 57*.
`Cc1ccc2nsnc2c1S(=O)(=O)Nc1ccccc1C(=O)O` gave MrgX1 allo act inactive, RGS4 act inactive, RGS4 inh inactive, MrgX1 antagonist inactive and MrgX1 agonist inactive.
Cn1cccc1/C=N\NC(=O)C1COc2ccccc2O1 (stereo not given) was read as MrgX1 allo act inactive, RGS4 act inactive, RGS4 inh inactive, MrgX1 antagonist inactive and MrgX1 agonist inactive.
Screening CCOC(=O)c1sc(NS(=O)(=O)c2ccccc2Cl)nc1C returned MrgX1 allo act 12*, RGS4 act inactive, RGS4 inh inactive, MrgX1 antagonist inactive, MrgX1 agonist inactive, MrgX1 PAM conf inactive, HEK293 Ca flux inactive, HEK293 Ca counter inactive and HEK293 Ca cntr2 inactive.
`COc1ccc2[nH]c(=O)c(CN(Cc3cccs3)C(=S)Nc3cccc(C)c3)cc2c1` gave MrgX1 allo act inactive, RGS4 act inactive, RGS4 inh inactive, MrgX1 antagonist inactive and MrgX1 agonist inactive.
`Cc1cccc(-c2csc(N)c2C(=O)OC(C)C)c1` gave MrgX1 allo act 8.1*, RGS4 act inactive, RGS4 inh inactive, MrgX1 antagonist inactive, MrgX1 agonist inactive, MrgX1 PAM conf inactive, HEK293 Ca flux inactive, HEK293 Ca counter inactive and HEK293 Ca cntr2 inactive.
Screening CCCCCNc1nc(-c2ccccc2)nc(-n2ccnc2)n1 returned MrgX1 allo act 7.5*, RGS4 act inactive, RGS4 inh inactive, MrgX1 antagonist inactive, MrgX1 agonist inactive, MrgX1 PAM conf inactive, HEK293 Ca flux inactive, HEK293 Ca counter inactive and HEK293 Ca cntr2 inactive.
For CCCN(CCC)Cc1c(C(=O)N/N=C/CCc2ccccc2)nnn1-c1nonc1N the results were MrgX1 allo act inactive, RGS4 act inactive, RGS4 inh inactive, MrgX1 antagonist inactive and MrgX1 agonist inactive.

High-throughput results deposited in PubChem BioAssay by Johns Hopkins Ion Channel Center.
